From PubChem BioAssay
Compounds with a hit are over-represented: about 3.5% of the library has one in this group of screens.
MrgX1 antagonist – antagonists of human MrgX1 receptor, primary screen, HEK293 cells, Fluo-4 calcium flux. BAM8-22 antagonism; active compounds read low. B-score at 10 µM. AID 588676, 2011. 1.3% of 310,000 active;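 active means calcium-response B-score plate-corrected more than 3 library SD below zero, starting fluorescence within 5 deviations, no agonist response on first addition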;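 further: peak minus trough fluorescence over baseline after final BAM8-22 challenge near maximal dose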
Target sequence (Q96LB2 whole entry, looked up): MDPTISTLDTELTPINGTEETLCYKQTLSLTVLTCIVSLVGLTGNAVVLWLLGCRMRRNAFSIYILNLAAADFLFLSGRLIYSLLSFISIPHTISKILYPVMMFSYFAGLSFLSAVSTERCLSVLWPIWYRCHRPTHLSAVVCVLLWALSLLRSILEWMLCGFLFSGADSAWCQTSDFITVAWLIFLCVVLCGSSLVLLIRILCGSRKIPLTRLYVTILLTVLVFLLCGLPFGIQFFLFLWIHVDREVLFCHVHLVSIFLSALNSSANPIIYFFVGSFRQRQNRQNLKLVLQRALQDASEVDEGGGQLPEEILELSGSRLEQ
RGS4 act – RGS4 potentiators or activators, primary screen, cell-based, HEK293 M3R inducible RGS4, calcium flux. carbachol calcium flux Fluo4; active compounds read low. B-score at 10 µM. 0.92% of 310,000 active. AID 463111, 2010;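 active means B-score of the integrated calcium signal more than 4 SD below the library mean, with starting fluorescence not abnormally high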;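 further: negative B-score means reduced calcium response which marks RGS4 activation or potentiation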
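test system = HEK293 cells with stable M3R and inducible RGS4 | schedule = recording 10 s baseline at 1 Hz, 100 s post-agonist | technique = Fluo4-AM (2 µM) calcium-flux fluorescence, kinetic read | measure = Agonist-evoked peak-minus-minimum fluorescence over baseline, integrated ratio, B score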
MrgX1 PAM – positive allosteric modulators of MrgX1, primary screen, HEK293 cells, Fluo-4 calcium flux. Mas-related G-protein coupled receptor member X1 (Homo sapiens), Q96LB2. FDSS; active compounds read high. B-score at 10 µM. 0.63% of 310,000 active. AID 588675, 2011;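 active means plate-corrected calcium response at least 3 library SD above typical, normal starting fluorescence, not activating the receptor alone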;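 further: compound read alongside a low EC10 to EC30 dose of BAM8-22 agonist; peak minus trough fluorescence over baseline measured at the second addition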
MrgX1 agonist – agonists of human MrgX1 receptor, primary screen, HEK293 cells, Fluo-4 calcium flux | AID 588627, 2011 | B-score at 10 µM | Fluo-4 calcium fluorescence, agonist mode; active compounds read high | 0.44% of 310,000 active | Mas-related G-protein coupled receptor member X1 (Homo sapiens), Q96LB2;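 active means calcium response B-score plate-corrected fluorescence ratio at least 3 library SD, with starting fluorescence B-score inside 5 SD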
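Assay system: stable human MrgX1 HEK293 cell line. Quantity: 15,000 cells per well. Schedule: cells plated overnight, dye loaded 0.5 h 37 °C, 0.5 h room temperature. Detection: Fluo-4 NW calcium-flux fluorescence, kinetic read. Read-out basis: peak-minus-minimum fluorescence over baseline, converted to B scores. Control set: positive and negative control wells on each plate.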
RGS4 inh – RGS4 inhibitors, primary screen, cell-based, HEK293 M3R inducible RGS4, calcium flux. Regulator of G-protein signaling 4 (Homo sapiens), P49798. Fluo-4 calcium flux; active compounds read high; triggered by carbachol at its EC20. B-score at 10 µM. 0.45% of 310,000 active. AID 463165, 2010;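 active means B-score, a plate-corrected calcium signal, over three deviations above library mean, with baseline fluorescence within five deviations of library mean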;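 further: RGS4 expression induced by doxycycline in cells with stable M3 receptor; B-score is computed from the integrated fluorescence ratio over baseline after carbachol; higher B-score means a larger calcium signal and so more RGS4 inhibition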
Target sequence (P49798 whole entry, looked up): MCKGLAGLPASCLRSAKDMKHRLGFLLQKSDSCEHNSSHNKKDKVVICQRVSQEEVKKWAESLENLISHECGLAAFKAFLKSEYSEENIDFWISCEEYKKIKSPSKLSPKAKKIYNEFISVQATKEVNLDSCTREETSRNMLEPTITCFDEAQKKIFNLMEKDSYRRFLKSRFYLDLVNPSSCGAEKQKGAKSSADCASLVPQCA
RGS4 inh valid – enhanced carbachol calcium response, M3R/RGS4 cells, RGS4 inhibitor project, cell-based, validation screen, HEK293 M3R/RGS4, calcium flux. shares compounds with RGS4 inh. carbachol calcium Fluo-4 fluorescence; carbachol added at its EC20; 0 = buffer wells, 100 = carbachol control. calcium response, % at 10 µM. 65% of 1,700 active. AID 492999, 2010;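 active means duplicate-averaged calcium response above the buffer-only control mean plus 5 SD of those controls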;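 further: integrated fluorescence ratio F max minus min over baseline F0; higher response in RGS4-induced cells means RGS4 inhibition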
RGS4 uninduced – carbachol calcium response in non-induced M3R cells, confirmation, counter-screen for RGS4 inhibitor project, cell-based, HEK293 M3R. shares compounds with RGS4 inh. carbachol calcium Fluo-4; submaximal (EC20) carbachol stimulus; buffer wells 0%, carbachol control wells 100%. activity (percent), % at 10 µM. 20% of 1,900 active. AID 493000, 2010; call rule not given here;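 further: RGS4 induction absent so cells express M3R without RGS4; higher means more calcium signal and flags a non-specific hit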
RGS4 inh ctr2 – second RGS4 inhibitor counter-screen in uninduced cells lacking carbachol | shares compounds with RGS4 inh | HEK293 M3R/RGS4 non-induced, Fluo-4 calcium, no carbachol; normalised: buffer wells 0%, carbachol wells 100% | calcium response (agonist-mode artifact), % at 10 µM | 22% of 1,900 active | AID 493001;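 active means duplicate-averaged calcium rise in uninduced cells above buffer wells' mean plus 5 SD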
Starred values were filed as active, the others as inactive.

Results for O=C(Cn1ccc(C(F)(F)F)n1)N=Nc1c(O)[nH]c2ccccc12 ?
MrgX1 antagonist: inactive; RGS4 act: inactive; MrgX1 PAM: inactive; MrgX1 agonist: inactive; RGS4 inh: inactive; RGS4 uninduced: inactive; RGS4 inh ctr2: inactive

What do the screens show for `CCOC(=O)NNC(=O)NCCCCCCNC(=O)NNC(=O)OCC`?
MrgX1 antagonist: inactive; RGS4 act: inactive; MrgX1 PAM: inactive; MrgX1 agonist: inactive; RGS4 inh: inactive

How did Cc1sc(NC(=O)c2ccco2)nc1-c1ccccc1 do in these assays?
MrgX1 antagonist: inactive; RGS4 act: inactive; MrgX1 PAM: inactive; MrgX1 agonist: inactive; RGS4 inh: 7*; RGS4 inh valid: 31%*; RGS4 uninduced: inactive; RGS4 inh ctr2: inactive

Results for C/C(=N\N=C(/N)SC1CC(=O)N(c2ccc(Cl)cc2)C1=O)c1cccs1 (stereo not given) ?
MrgX1 antagonist: inactive; RGS4 act: inactive; MrgX1 PAM: inactive; MrgX1 agonist: inactive; RGS4 inh: 8.7*; RGS4 inh valid: 5.0%*; RGS4 uninduced: 40%*; RGS4 inh ctr2: inactive

Results for CCOC(=O)Nc1ccc(=O)n(Cc2c(Cl)cccc2Cl)c1 ?
MrgX1 antagonist: inactive; RGS4 act: inactive; MrgX1 PAM: inactive; MrgX1 agonist: inactive; RGS4 inh: 7.7*; RGS4 inh valid: 36%*; RGS4 uninduced: 28%*; RGS4 inh ctr2: inactive

How did CC1=NOC(=O)/C1=C/c1ccc(O)c(Cl)c1 do in these assays?
MrgX1 antagonist: inactive; RGS4 act: inactive; MrgX1 PAM: inactive; MrgX1 agonist: 37*; RGS4 inh: 8.2*; RGS4 inh valid: 17%*; RGS4 uninduced: inactive; RGS4 inh ctr2: 50%*

How did O=C(O)COc1ccc(/C=C/C(=O)c2ccc3ccccc3c2)cc1 do in these assays?
MrgX1 antagonist: inactive; RGS4 act: inactive; MrgX1 PAM: inactive; MrgX1 agonist: inactive; RGS4 inh: 4.8*; RGS4 inh valid: inactive; RGS4 uninduced: inactive; RGS4 inh ctr2: inactive

What do the screens show for `COc1ccc(C(=O)/C=C/c2cc(C(=O)O)cc3c2OCOC3)c(O)c1`?
MrgX1 antagonist: inactive; RGS4 act: inactive; MrgX1 PAM: inactive; MrgX1 agonist: inactive; RGS4 inh: 24*; RGS4 inh valid: 64%*; RGS4 uninduced: 70%*; RGS4 inh ctr2: inactive

How did O=C(Cc1ccc(Cl)cc1)N1CCN(C(=O)c2ccco2)CC1 do in these assays?
MrgX1 antagonist: inactive; RGS4 act: inactive; MrgX1 PAM: inactive; MrgX1 agonist: inactive; RGS4 inh: inactive

What do the screens show for `CCC(Cc1ccccc1)NS(=O)(=O)c1ccc2c(c1)NC(=O)C(C)S2` (stereo not given)?
MrgX1 antagonist: inactive; RGS4 act: inactive; MrgX1 PAM: inactive; MrgX1 agonist: inactive; RGS4 inh: inactive

How did O=C(CN(Cc1ccccc1)S(=O)(=O)c1ccccc1)N/N=C/c1ccc2c(c1)OCO2 do in these assays?
MrgX1 antagonist: inactive; RGS4 act: inactive; MrgX1 PAM: inactive; MrgX1 agonist: inactive; RGS4 inh: inactive; RGS4 uninduced: inactive; RGS4 inh ctr2: inactive

Results for COC(=O)C1=CN(Cc2ccccc2)C=C(C(=O)OC)C1c1cc(F)ccc1F ?
MrgX1 antagonist: inactive; RGS4 act: inactive; MrgX1 PAM: inactive; MrgX1 agonist: inactive; RGS4 inh: inactive

Results for CCN1C(Nc2ccccc2)=NC[C@@H]1CC(C)C ?
MrgX1 antagonist: inactive; RGS4 act: inactive; MrgX1 PAM: inactive; MrgX1 agonist: inactive; RGS4 inh: inactive

Results for Nc1nc(Nc2cccc(F)c2)nc(NCc2ccco2)c1[N+](=O)[O-] ?
MrgX1 antagonist: inactive; RGS4 act: inactive; MrgX1 PAM: inactive; MrgX1 agonist: inactive; RGS4 inh: inactive; RGS4 inh valid: inactive; RGS4 uninduced: inactive; RGS4 inh ctr2: inactive

How did O=C(Nc1ccc(N2CCOCC2)cc1)C1(c2ccc(Cl)cc2)CCC1 do in these assays?
MrgX1 antagonist: inactive; RGS4 act: inactive; MrgX1 PAM: inactive; MrgX1 agonist: inactive; RGS4 inh: inactive

Results for O=C(c1ccc(COCC(F)(F)F)o1)N1CCCC1 ?
MrgX1 antagonist: inactive; RGS4 act: inactive; MrgX1 PAM: inactive; MrgX1 agonist: inactive; RGS4 inh: 5.9*; RGS4 inh valid: inactive; RGS4 uninduced: inactive; RGS4 inh ctr2: inactive

How did COc1cc(C(C)=O)ccc1OCC(=O)OCCCOC(=O)COc1ccc(C(C)=O)cc1OC do in these assays?
MrgX1 antagonist: inactive; RGS4 act: inactive; MrgX1 PAM: inactive; MrgX1 agonist: inactive; RGS4 inh: inactive

What do the screens show for `CN(C)C=NC(=O)c1ccc(N2CCN(c3ncc(C(F)(F)F)cc3Cl)CC2)cc1`?
MrgX1 antagonist: inactive; RGS4 act: inactive; MrgX1 PAM: inactive; MrgX1 agonist: inactive; RGS4 inh: 8.2*; RGS4 inh valid: 18%*; RGS4 uninduced: inactive; RGS4 inh ctr2: inactive

What do the screens show for `CCC1CCCCN1S(=O)(=O)c1ccc(C(=O)Nc2nnc(C3CC3)o2)cc1` (stereo not given)?
MrgX1 antagonist: inactive; RGS4 act: inactive; MrgX1 PAM: inactive; MrgX1 agonist: inactive; RGS4 inh: inactive

How did COc1ccc(C2=Nn3c(nnc3-c3cccnc3)SC2)cc1OC do in these assays?
MrgX1 antagonist: inactive; RGS4 act: inactive; MrgX1 PAM: inactive; MrgX1 agonist: inactive; RGS4 inh: inactive; RGS4 inh valid: inactive; RGS4 uninduced: inactive; RGS4 inh ctr2: inactive

Results for CCN(CC)c1ccc(C(=O)NC(=S)Nc2cc(S(=O)(=O)N3CCOCC3)ccc2-n2cncn2)cc1 ?
MrgX1 antagonist: inactive; RGS4 act: inactive; MrgX1 PAM: inactive; MrgX1 agonist: inactive; RGS4 inh: inactive
